LEDGF integ inh: blockers of LEDGF/p75-dependent integrase strand transfer – biochemical, TR-FRET, high throughput, primary screen; TR-FRET IN-LEDGF/p75 DNA integration, Eu/Cy5; HIV-1 integrase (with human LEDGF/p75); 0.64% of 370,000 active; inhibition, % at 3.7 µM;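 active = inhibition above the screen-wide mean plus 3 SD, cut at about 13% in these data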;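 also: signal is the Cy5 over europium emission ratio at 671 and 618 nm; 0% = plate median of compound wells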
UHRF1 MBD2 ctr: UHRF1 methylated DNA binding inhibitors, primary screen, counter-screen for MBD2 inhibitor project, biochemical, TR-FRET, human UHRF1, single concentration. E3 ubiquitin-protein ligase UHRF1 (Homo sapiens), Q96T88. UHRF1 binding to methylated oligo. inhibition, % at 4.4 µM. 0.75% of 370,000 active. AID 687016, 2013; in the data active = inhibition above about 21%;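 also: UHRF1 SRA domain binding a hemimethylated CpG hairpin DNA probe; 0% = median of test compound wells and 100% = reference inhibitor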
CASP6 VEID inh: human caspase-6 inhibitors, primary screen, biochemical, VEID-R110 fluorescence, single point, set 2 | P55212 | purified caspase-6, Z-VEID-R110 cleavage fluorescence | inhibition, % at 12.5 µM | 0.53% of 350,000 active | AID 686996, 2013;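 active = mean inhibition across replicates at least about 35%, with every replicate also reaching that limit, limit read from the data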;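 also: 0% = median of neutral control wells and 100% = no fluorescence left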
TDP2 inh: human TDP2 enzyme inhibitors, primary screen, biochemical, epi absorbance, recombinant enzyme; Tyrosyl-DNA phosphodiesterase 2 (Homo sapiens), O95551; T5PNP hydrolysis, p-nitrophenol absorbance 415 nm; inhibition, % at 12.8 µM; 0.34% of 370,000 active; AID 720702, 2013;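 active = inhibition above the mean of all tested compounds plus 3 SD, set per campaign, cut at about 25% in these data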;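 also: 0% = DMSO with enzyme and 100% = buffer with substrate but no TDP2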
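Read-out basis: percent inhibition. System: recombinant human TDP2. Buffer or medium: Mg2+-containing Tris-HCl buffer, pH 7.5. Repeats: single replicate. Timing: reaction 2 h, 37 °C. Benchmarks: high control without enzyme, low control DMSO plus TDP2. Probe or stimulus: 5 mM T5PNP. Doses: 12.8 µM only. Measured by: epi absorbance of p-nitrophenol freed from T5PNP by hydrolysis.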
NSD2 HMT inh: NSD2 histone methyltransferase inhibitors, primary screen, biochemical, AlphaScreen, single concentration, set 2 | Histone-lysine N-methyltransferase NSD2 (Homo sapiens), O96028 | NSD2 peptide methylation, 120 min | inhibition, % at 12.5 µM | 0.54% of 310,000 active | AID 743445, 2014; in the data active = inhibition above about 50%
MBD2 inh: inhibitors of MBD2 binding to methylated DNA, primary screen, biochemical, TR-FRET, DNA-binding domain, human. Methyl-CpG-binding domain protein 2 (Homo sapiens), Q9UBB5. MBD2 binding to methylated oligonucleotide. inhibition, % at 4.4 µM. 0.31% of 370,000 active; in the data active = inhibition above about 13%
TDP2 inh conf: human TDP2 enzyme inhibitors, retest, confirmation, biochemical, epi absorbance, recombinant enzyme | shares compounds with TDP2 inh | absorbance read-out | inhibition, % at 12.8 µM | 22% of 1,100 active; in the data active = inhibition above about 25%;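 also: 0% = vehicle with enzyme and 100% = no enzyme buffer only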
IN multimer act: HIV-1 IN multimer formation enhancers, counter-screen for LEDGF/p75 integration inhibitor project, biochemical, TR-FRET; 17% of 2,000 active; AID 1053131, 2014; shares compounds with LEDGF integ inh; activation, % at 7.7 µM; TR-FRET HIV-1 integrase multimerization; in the data active = activation above about 8.9%
TR-FRET interf: TR-FRET optical interference artefacts, confirmation, artefact control for LEDGF/p75-dependent integration inhibitor project, biochemical, HIV-1 IN multimerization; shares compounds with LEDGF integ inh; TR-FRET optical interference counterscreen; inhibition, % at 7.7 µM; 2,000 tested, under 10 active; AID 1053135, 2014;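 active = inhibition above the mean over all tested compounds plus 3 SD, which no compound reached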;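 also: 0% = integrase with antibodies and DMSO and 100% = antibodies without integrase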
LEDGF integ conf: inhibitors of HIV-1 IN-LEDGF/p75 DNA integration, confirmation, biochemical, TR-FRET; shares compounds with LEDGF integ inh; TR-FRET LEDGF/p75-dependent HIV-1 integration; inhibition, % at 3.7 µM; 36% of 2,000 active; AID 1053136, 2014; in the data active = inhibition above about 14%
* marks the source's active call; other numbers are inactive results; nt = not tested or not shown. This is a sample that favours compounds with a hit; in the whole collection about 1.8% have one here.

SMILES | LEDGF integ inh | UHRF1 MBD2 ctr | CASP6 VEID inh | TDP2 inh | NSD2 HMT inh | MBD2 inh | TDP2 inh conf | IN multimer act | TR-FRET interf | LEDGF integ conf
Cc1nnc(N/N=C/c2ccccc2F)n1N | 56* | 8 | 8 | 50* | -1 | -2 | 8 | 1 | -3 | -4
COc1ccc(C#Cc2ccc3c(c2)O[C@@H](CN(C)C(=O)Nc2cccc(OC)c2)[C@@H](C)CN([C@@H](C)CO)S3(=O)=O)cc1 | nt | nt | 2 | nt | nt | nt | nt | nt | nt | nt
COc1ccc(N(C)C(=O)Nc2ccc3nsnc3c2)cc1 | 56* | 4 | 6 | 95* | -1 | -3 | 7 | -3 | 10 | 5
CCCCCOc1ccc(CSCCNC(=S)Nc2ccccc2)cc1 | -4 | 0 | nt | 37* | 5 | -6 | -2 | nt | nt | nt
Fc1ccc(NC(=S)Nc2cccc3cnccc23)cc1 | 0 | 0 | 36* | 30* | 30 | 0 | -1 | nt | nt | nt
Cc1c(N2C(=O)/C(=C\c3ccccc3O)SC2=S)c(=O)n(-c2ccccc2)n1C | 2 | -4 | 2 | 9 | 2 | -4 | nt | nt | nt | nt
CO[C@@H]1CN(C)C(=O)c2ccc(NC(=O)C3CCC3)cc2OC[C@@H](C)N(CC2CCCCC2)C[C@@H]1C | nt | nt | -1 | nt | nt | nt | nt | nt | nt | nt
Cc1nnc(N/N=C/c2ccco2)n1N | 43* | 4 | 6 | 69* | -2 | -9 | 7 | 5 | -24 | -3
COc1ccc(C(=O)NCCONC(=O)c2ccc(OC)cc2)cc1 | 1 | 3 | -1 | 3 | 0 | 0 | nt | nt | nt | nt
C[C@H](O)C#Cc1ccc2c(c1)O[C@H](CN(C)C(=O)c1ccccc1)[C@@H](C)CN([C@H](C)CO)S2(=O)=O | nt | nt | 0 | nt | nt | nt | nt | nt | nt | nt
Cc1ccc(OCCNC(=O)c2ccc(NC(=O)CC3SC(N4CCCC4)=NC3=O)cc2)cc1 (stereo not drawn) | -4 | -1 | 2 | 40* | -1 | 0 | -1 | nt | nt | nt
COc1cccc(/C=N/Nc2nnc(C)n2N)c1O | 48* | 10 | 10 | 41* | -2 | 4 | 1 | 2 | -9 | -1
O=C(c1ccccc1)c1ccc(N2CCOCC2)cc1 | 5 | 2 | -32 | -2 | 1 | -5 | nt | nt | nt | nt
Cc1cc(=O)n(-c2ccc(O)cc2)[nH]1 | 19* | 6 | nt | 56* | 7 | -4 | 15 | 1 | -7 | -5
CO[C@@H]1CC[C@@H]2CCOc3ccc(C#N)cc3C(=O)N(C)C[C@@H](C)C(=O)N(C)C[C@H]1O2 | nt | nt | -3 | nt | nt | nt | nt | nt | nt | nt
CO[C@H]1CN(C)C(=O)c2cc(NC(=O)c3ccccc3F)ccc2OC[C@@H](C)N(C)C[C@@H]1C | nt | nt | 16 | nt | nt | nt | nt | nt | nt | nt
Cc1nnc(N/N=C/c2cccc(C(F)(F)F)c2)n1N | 57* | 13 | 25 | 82* | 25 | 2 | 7 | -2 | 8 | -8
CC(C)N(C(=O)Nc1ccc2nsnc2c1)C(C)C | 51* | 15 | 100* | 88* | 104* | -1 | 61* | 2 | -7 | 75*
CN(C)CCOC(=O)c1ccc2[nH]c3c(c2c1)CSCC3 | 3 | -1 | -127 | 25* | 13 | -1 | -3 | nt | nt | nt

Screening data deposited in PubChem BioAssay by several laboratories.
